Published values from different studies.
Lines come from different studies, so protocols differ.
Organism: Escherichia coli
Read-out: microbial growth

For `Cc1c(CN(C)C(=O)/C=C/c2cnc3c(c2)CC(CCN)C(=O)N3)oc2ccccc12.Cl` (stereo not drawn), the MIC was 2 µg/mL (broth dilution; BAA2469; clinical isolate).
For `Cn1cc(NC(=O)C(CC(N)=O)NC(=O)c2ccc(NC(=O)c3ccc(C#N)cc3)cc2)cc1-c1nc2ccc(C(=O)Nc3ccc(C(=O)O)cc3)c(O)c2[nH]1` (stereo not drawn), the MIC was greater than 64 µg/mL (DSM1116).
`C[C@H](CCC(=O)NCCCNCCCCNCCCN)[C@H]1CC[C@H]2[C@@H]3CC[C@@H]4C[C@H](O)CC[C@]4(C)[C@H]3CC[C@]12C` gave an MIC of 128 µg/mL (broth dilution; MG1655; 20 h).
`O=C(O)c1cn(C2CC2)c2cc(N3CCNCC3)c(F)cc2c1=O` has an MIC of no more than 1 µg/mL (broth dilution; ATCC10536; 18 h).
For `C=CCn1c(-c2ccc([N+](=O)[O-])cc2)nc2ccccc21`, the MIC was 64 µg/mL (broth dilution; ATCC25922).
With `N=C(N)c1ccc(OCCC(CCOc2ccc(C(=N)N)cc2)c2ccccc2)cc1` (stereo not drawn) the MIC was greater than 200 µg/mL (BW25113).
With `Fc1ccc(NCc2ccc(Oc3ccccn3)cc2)cc1` the MIC was greater than 12.5 µg/mL.
`Cc1ccc2nc(-c3ccc(Cl)c(Cl)c3)[nH]c2c1` gave an MIC of 32 µg/mL (broth dilution; ATCC25922).
`Cc1cccc(NCc2ccc(Oc3ccccn3)cc2)c1` has an MIC of greater than 50 µg/mL.
The MIC of `Cn1c(SCc2ccc(Cl)cc2)nnc1-c1cncc(C#Cc2ccccc2)c1` is reported as no less than 20 µg/mL.
`CC(C)Oc1c(NC(=O)c2ccc(NC(=O)[C@H](CC(N)=O)NC(=O)c3ccc(NC(=O)c4ccc(C#N)cc4)cc3)cc2)ccc(C(=O)O)c1O` has an MIC of greater than 64 µg/mL (DSM1116).
`CNC(C)C1CCC(N)C(OC2C(N)CC(N)C(OC3OCC(C)(O)C(NC)C3O)C2O)O1` (stereo not drawn) gave an MIC of 0.5 µg/mL (broth dilution; ATCC25922).
The MIC of `CCCCCCCC(=O)Oc1c(C)c(O)c(C(=O)/C=C/c2ccccc2)c(OC)c1C` is reported as 5000 µg/mL (broth dilution; ATCC25922).
For `C=CCn1c(-c2ccc(Cl)c(Cl)c2)nc2ccccc21`, the MIC was 64 µg/mL (broth dilution; ATCC25922).
With `CC1=NN(CNC(=O)c2ccccc2)C(=O)C1=NNn1c(-c2ccccc2)nc2ccccc2c1=O` the MIC was 51.9 µM (broth dilution; 24 h).
`O=C(Nc1ncc([N+](=O)[O-])s1)c1cccc(C(F)(F)F)c1` has an MIC of less than 50 µM.
The MIC of `C[C@@H](O)[C@H]1C(=O)N2C(C(=O)O)=C(S[C@@H]3CN[C@H](C(=O)N(C)C)C3)[C@H](C)[C@H]12` is reported as 0.5 µM (broth dilution; KCTC1682; 16 h).
For `CC(C)Oc1c(NC(=O)c2ccc(NC(=O)[C@H](CC(N)=O)NC(=O)c3ccc(NC(=O)c4ccc5c(c4)COC5=O)cc3)cc2)ccc(C(=O)Nc2ccc(C(=O)O)cc2)c1O`, the MIC was no more than 0.03 µg/mL (DSM1116).
For `NC1CCCCc2c1[nH]c1ccc(Cl)c(Cl)c21` (stereo not drawn), the MIC was 16 µg/mL (broth dilution; ATCC25922).
For `Oc1ccc(Br)cc1-c1nc2ccccc2[nH]1`, the MIC was 64 µg/mL (broth dilution; ATCC25922).
`N=C(N)c1ccc(OCc2cccc(COc3ccc(C(=N)N)cc3)c2)cc1` gave an MIC of 200 µg/mL (broth dilution; ATCC25922).
`CC(C)Oc1c(-n2cc(-c3ccc(NC(=O)C(CC(N)=O)NC(=O)c4ccc(NC(=O)c5ccc(C#N)cc5)cc4)cc3)nn2)ccc(C(=O)Nc2ccc(C(=O)O)cc2)c1O` (stereo not drawn) has an MIC of 0.06 µg/mL (DSM1116).
For `O=c1[nH]cc(F)c(=O)[nH]1`, the MIC was greater than 32 µg/mL (broth dilution; 24 h).
With `O=C(CCCCCCCCCC[P+](c1ccccc1)(c1ccccc1)c1ccccc1)Nc1cc(O)c(O)c(O)c1.[Br-]` the MIC was greater than 32 µg/mL (broth dilution; ATCC25922; 18 h).
The MIC of `N=C(N)c1cccc(OCc2ccccc2COc2cccc(C(=N)N)c2)c1` is reported as greater than 200 µg/mL (BW25113).
`Cc1ccc(C)n1-c1ccc(-c2nnc(-c3ccccc3Cl)[nH]2)cc1` gave an MIC of 250 µg/mL (broth dilution; ATCC10536; 18 h).
The MIC of `O=C(CCCCCCCCCC[P+](c1ccccc1)(c1ccccc1)c1ccccc1)Nc1ccc(O)c(O)c1.[Br-]` is reported as greater than 32 µg/mL (broth dilution; ATCC25922; 18 h).
With `C=CCOc1c(C)c(O)c(C(=O)/C=C/c2ccccc2)c(OC)c1C` the MIC was 5000 µg/mL (broth dilution; ATCC25922).
`CCCCCCC/C=C/C(=O)N1C(=O)/C(=C(\O)c2ccc(O)cc2)C(=O)C1CC(C)C` (stereo not drawn) gave an MIC of greater than 200 µg/mL (K12, K12).
The MIC of `CC(C)Oc1c(NC(=O)c2ccc(NC(=O)[C@H](CC(N)=O)NC(=O)c3cccc(-c4cccc(C#N)c4)c3)cc2)ccc(C(=O)Nc2ccc(C(=O)O)cc2)c1O` is reported as greater than 64 µg/mL (DSM1116).
The MIC of `O=C(O)c1cn(C2CC2)c2cc(N3CCNCC3)c(F)cc2c1=O` is reported as 4.72 µM (broth dilution; 24 h).
The MIC of `N=C(N)c1ccccc1OCc1ccc(COc2ccccc2C(=N)N)cc1` is reported as greater than 200 µg/mL (broth dilution; BW25113).
With `C/C(O)=C1\C(=O)C(CC(C)C)N(C(=O)CCCCCc2ccccc2)C1=O` (stereo not drawn) the MIC was greater than 200 µg/mL (K12, K12).
For `CN(C)c1ccc(-c2nc3ccccc3[nH]2)cc1`, the MIC was 64 µg/mL (broth dilution; ATCC25922).
With `N=C(N)c1ccc(OCc2ccc(Br)cc2COc2ccc(C(=N)N)cc2)cc1` the MIC was 200 µg/mL (broth dilution; W3110).
With `Cc1ccc2nc(-c3ccc(F)cc3)n(Cc3ccccc3)c2c1` the MIC was 128 µg/mL (broth dilution; ATCC25922).
With `Fc1ccccc1NCc1ccc(Oc2ccccn2)cc1` the MIC was greater than 25 µg/mL.
`CC1=NN(CNC(=O)c2ccccn2)C(=O)C1=NNn1c(-c2ccccc2)nc2ccccc2c1=O` has an MIC of 52 µM (broth dilution; 24 h).
For `CCn1cc(C(=O)O)c(=O)c2cc(F)c(N3CCNCC3)cc21`, the MIC was no more than 1 µg/mL (broth dilution; ATCC10536; 18 h).
`Clc1ccc(Cn2c(-c3ccc(Cl)cc3)nc3ccccc32)cc1` gave an MIC of 16 µg/mL (broth dilution; ATCC25922).
With `CCCCCCC#Cc1cncc(-c2nnc(SCc3ccc(Cl)cc3)n2C)c1` the MIC was no less than 20 µg/mL.
The MIC of `CC(C)Oc1c(NC(=O)c2ccc(NC(=O)[C@H](CC(N)=O)NC(=O)c3ccc(NC(=O)CCc4ccc(C#N)cc4)cc3)cc2)ccc(C(=O)Nc2ccc(C(=O)O)cc2)c1O` is reported as 0.125 µg/mL (DSM1116).
With `CCCCCCC/C=C/C(=O)N1C(=O)/C(=C(/C)O)C(=O)C1Cc1ccc(OC(C)(C)C)cc1` (stereo not drawn) the MIC was greater than 200 µg/mL (K12, K12).
For `O=[N+]([O-])c1ccc(-c2nc3cccc(O)c3[nH]2)o1`, the MIC was 2 µg/mL (broth dilution; ATTC25922).
`CCCCCCC/C=C/C(=O)N1C(=O)/C(=C(/C)O)C(=O)C1Cc1ccc(O)cc1` (stereo not drawn) has an MIC of greater than 200 µg/mL (K12, K12).
The MIC of `COc1c(C(=O)Nc2ccc(C(=O)O)cc2)ccc2nc(-c3cc(NC(=O)C(CC(N)=O)NC(=O)c4ccc(NC(=O)c5ccc(C#N)cc5)cc4)cn3C)[nH]c12` (stereo not drawn) is reported as greater than 64 µg/mL (DSM1116).
The MIC of `CC1(C)S[C@@H]2[C@H](NC(=O)[C@H](N)c3ccccc3)C(=O)N2[C@H]1C(=O)O` is reported as 0.3 µg/mL (broth dilution; ATCC25922; 16 h).
`N=C(N)c1ccc(OCc2cc(COc3ccc(C(=N)N)cc3)cc(-c3ccccc3)c2)cc1` has an MIC of 100 µg/mL (broth dilution; W3110).
`CC(C)Oc1c(NC(=O)c2ccc(NC(=O)[C@H](CC(N)=O)NC(=O)c3ccc(NC(=O)C(C)Sc4ccc(C#N)cc4)cc3)cc2)ccc(C(=O)Nc2ccc(C(=O)O)cc2)c1O` (stereo partly drawn) gave an MIC of 0.25 µg/mL (DSM1116).
`COc1c(C)c(OC(C)=O)c(C)c(O)c1C(=O)/C=C/c1ccccc1` gave an MIC of 5000 µg/mL (broth dilution; ATCC25922).
For `N=C(N)c1ccc(OCc2cc(Br)cc(COc3ccc(C(=N)N)cc3)c2)cc1`, the MIC was greater than 100 µg/mL (BW25113).
`Fc1cccc(Cl)c1-c1nc2ccccc2[nH]1` gave an MIC of 64 µg/mL (broth dilution; ATCC25922).
For `N=C(N)c1ccccc1OCc1ccccc1COc1ccccc1C(=N)N`, the MIC was greater than 200 µg/mL (broth dilution; BW25113).
With `O=[N+]([O-])c1ccc(O)c2ncccc12` the MIC was 4 µg/mL (broth dilution; ATCC35218).
